This is an account of results in publication PMC4963206 (ChemMedChem, 2016).

Series [1] has as its target T1, STAT3 (Homo sapiens, UniProt P40763). As to the kind of experiment: Competitive fluorescence polarization. Format: binding. The method, boiled down: (§1)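 Competitive binding assay in which the test compound displaces a fluoresceinated peptide from the SH2 domain, read by fluorescence polarization. IC50 is reported with a 95% confidence interval, and Ki is reported alongside it.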

The nature of series [2]: Metabolic stability in CD-1 mouse hepatocytes. In kind it is in vitro ADME. The essentials:
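CD-1 mouse hepatocytes were incubated with the test compound for 120 min. Remaining parent compound was quantified by LC-MS/MS at regular time points to assess metabolic degradation.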

In the next series the test system is AR230^R cells. As to the kind of experiment: Phenotypic screening / cytotoxicity in TKI-resistant CML cell line AR230^R. Format: cell-based.
Series [3] in a line: In vivo bioavailability / plasma pharmacokinetics, IP injection. On the set-up: species or system CD-1 mice. The essentials:
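CD-1 mice received 20 mg/kg IP in 10% DMA, 65% PEG 400, 25% saline. Parent compound in plasma was measured to give concentration–time profiles. In one study, a cohort of 3 mice was sampled at 15, 30, 60, 90, 180 and 360 min post-dose, and plasma was analysed for parent compound by LC-MS.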

The subject of series [4] is pSTAT3 / STAT3 in AR230^R cells. Format: cell-based. Particulars: 10 μM, 2 hours pre-treatment, IL-6 and IFN stimulation.
The next series addresses T2, STAT1 (Homo sapiens, UniProt P42224).
T2 sequence (P42224 1-750): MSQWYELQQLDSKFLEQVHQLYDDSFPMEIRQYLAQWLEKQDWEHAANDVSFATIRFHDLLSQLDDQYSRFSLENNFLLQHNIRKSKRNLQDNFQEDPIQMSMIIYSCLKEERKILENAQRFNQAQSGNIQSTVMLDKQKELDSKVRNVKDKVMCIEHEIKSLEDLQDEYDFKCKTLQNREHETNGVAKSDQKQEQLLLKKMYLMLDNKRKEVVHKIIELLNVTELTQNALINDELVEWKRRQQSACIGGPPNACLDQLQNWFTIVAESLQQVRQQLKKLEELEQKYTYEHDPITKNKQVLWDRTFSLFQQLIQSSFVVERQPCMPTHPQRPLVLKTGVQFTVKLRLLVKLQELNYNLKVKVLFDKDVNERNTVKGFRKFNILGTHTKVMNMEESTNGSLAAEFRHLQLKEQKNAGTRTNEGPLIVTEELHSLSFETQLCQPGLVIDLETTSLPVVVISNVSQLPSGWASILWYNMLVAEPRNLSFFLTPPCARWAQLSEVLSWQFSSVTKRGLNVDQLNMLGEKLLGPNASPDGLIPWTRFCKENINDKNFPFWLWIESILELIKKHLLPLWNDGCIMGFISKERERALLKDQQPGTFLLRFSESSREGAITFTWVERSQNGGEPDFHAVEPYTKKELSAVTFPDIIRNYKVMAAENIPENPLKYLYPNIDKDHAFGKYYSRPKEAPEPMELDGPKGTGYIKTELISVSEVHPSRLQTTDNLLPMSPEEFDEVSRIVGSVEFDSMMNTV
As to the kind of experiment: Competitive fluorescence polarization. Format: binding. The method, boiled down: as §1

The target of series [5] is T1, STAT3. In words: 19F NMR examination of binding to STAT3. Particulars: 100 μM compound with STAT3, 37 °C, 1 hour.
Series [6] is described as follows: 19F NMR monitoring of reaction with glutathione. Format: physicochemical. Particulars: 100 μM, 10 equivalents of glutathione, 37 °C, 15 hours. The method, boiled down: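 Samples were in 100 mM HEPES pH 7.2, 150 mM NaCl, with 10% […] and 1% DMSO final. Test compound at 100 μM was incubated with 10 equivalents of glutathione for 15 hours at 37°C. ¹⁹F NMR spectra were recorded at 37°C on a 600 MHz spectrometer with a room-temperature H(F)CN probe.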

The nature of another series: Plasma protein binding. In kind it is in vitro ADME. Particulars: CD-1 mice plasma, dialysis 6 hours, 37°C. The method, boiled down: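 Plasma protein isolated from CD-1 mice was spiked with the test compound and dialysed against PBS for 6 hours at 37°C under 5% CO₂. Plasma and buffer compartments were both analysed to give the percentage of free compound. Ketoconazole was the positive control.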

Another series concerns AR230 cells. In words: Phenotypic screening / cytotoxicity in CML cell line AR230. Format: cell-based. Particulars: read-out: IC50 AR230.

“And” between values parts separate entries of the source, which are not always exact repeats. Equal values may be shown once.

T1 sequence (P40763 whole entry, species assumed, the tested form may be a part): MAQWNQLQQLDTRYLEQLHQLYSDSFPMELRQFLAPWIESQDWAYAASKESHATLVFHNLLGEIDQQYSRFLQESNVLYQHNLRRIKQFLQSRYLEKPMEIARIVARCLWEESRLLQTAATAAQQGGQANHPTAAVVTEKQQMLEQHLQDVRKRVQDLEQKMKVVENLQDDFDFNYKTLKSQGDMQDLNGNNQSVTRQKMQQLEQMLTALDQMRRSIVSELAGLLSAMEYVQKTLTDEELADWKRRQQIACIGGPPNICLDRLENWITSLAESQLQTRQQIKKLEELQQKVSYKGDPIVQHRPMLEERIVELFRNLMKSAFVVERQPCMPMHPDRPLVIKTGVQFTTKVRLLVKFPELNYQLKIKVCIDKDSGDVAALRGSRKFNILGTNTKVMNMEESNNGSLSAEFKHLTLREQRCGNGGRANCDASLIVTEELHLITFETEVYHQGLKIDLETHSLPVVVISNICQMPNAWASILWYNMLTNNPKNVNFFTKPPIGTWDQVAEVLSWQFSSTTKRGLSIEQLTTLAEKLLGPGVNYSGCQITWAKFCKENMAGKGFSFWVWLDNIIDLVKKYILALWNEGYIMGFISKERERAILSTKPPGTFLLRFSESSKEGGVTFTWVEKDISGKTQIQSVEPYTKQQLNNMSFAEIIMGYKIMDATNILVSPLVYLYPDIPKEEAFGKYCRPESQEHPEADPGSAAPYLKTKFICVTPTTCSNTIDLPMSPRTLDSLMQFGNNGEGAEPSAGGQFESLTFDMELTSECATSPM

Regarding `CC(C)(C)c1ccc(CN(C(=O)CN(C2CC2)S(=O)(=O)c2c(F)c(F)cc(F)c2F)c2ccc(C(=O)O)cc2)cc1` [AM-1-124, 4-(N-(4-(tert-butyl)benzyl)-2-(N-cyclopropyl-2,3,5,6-tetrafluorophenylsulfonamido)acetamido)benzoic acid], the IC50 at STAT3 [1] is 30 µM; in the series with AR230^R cells (read-out: IC50 AR230^R) it was 4.8 µM; in the series on AR230 cells, 26.9 µM. In addition, the Ki at STAT3 [1] (Ki STAT3, disruption of STAT3:IL-6R/gp130 peptide complex, FP) was 15 µM and 15.3 µM; at STAT1, greater than 250 µM. In addition, in [2], the “fold more resistant to metabolism than SH-4-54” value is on record as ~ 4 fold. Moreover, the “fold improvement in selectivity vs SH-4-54” value in the series on AR230^R cells stood at 5 fold. Besides, the “fold selectivity for AR230^R over AR230 cells” value in the series on AR230^R cells came to 5.6 fold. Besides, in the series with AR230^R cells (Table 5, AR230 vs AR230^R), the “Fold Difference” value is 5.6. In series [3] (CD-1 mice, IP 20 mg/kg), the “plasma concentration for the first 120 mins” value is reported as “above 2000 ng/mL”. In [3] (male, CD-1, mouse, plasma, ip, 20 mg/kg), this molecule had a half-life of 1.42 h. For the same molecule, the “cytokine-induced pSTAT3 activation” value in series [4] was “partially inhibited cytokine-induced pSTAT3 activation”. Moreover, the “nuclear STAT3 protein localization” value in [4] was “reduced the nuclear STAT3 protein localization”. In addition, the “mode of interaction with STAT3 (19F NMR, fluoride ion production)” value on STAT3 [5] is given as “non-covalent”. For the same molecule, in series [6], the “reaction with glutathione (19F NMR)” value was “inert to glutathione”. Also, the “bound to mouse plasma proteins” value in the series “Plasma protein binding” was found to be 99.7%.

As a reminder, the IC50 is the midpoint of a concentration-inhibition curve. The term Ki denotes a measure of affinity in units of concentration, obtained from inhibition or displacement. Low readings indicate higher affinity, high ones lower affinity. In general, half-life refers to the time needed for the level to fall by half in the phase considered. Read a low half-life as rapid decline.
